Columns and labels:
HepG2 [1] = test: Antitumor activity against human HepG2 cells xenografted in Balb/c mouse assessed as reduction in tumor volume administered orally as 0.5% MC suspension for 21 days relative to control; format: functional; set-up: scale not given: the % may be the effect or the level left; settings: time 21 day
[2] = Inhibition of porcine brain tubulin polymerization measured every 60 sec for 60 mins in presence of GTP by fluorescence assay; set-up: species or system Sus scrofa
How it was run: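 Fluorescence kit assay using 2 mg/mL porcine brain tubulin with 2 mM MgCl₂, 0.5 mM EGTA, 1 mM GTP and 15% glycerol. Compound at various concentrations preincubated 1 min at 37 °C before adding the tubulin mix. Read at ex 355/em 460 nm every 60 s for 60 min. IC50 is the concentration giving 50% inhibition at 60 min; mean ± SD of ≥3 independent experiments.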

A549 = test: Antiproliferation activity against human A549 cells assessed as cell growth inhibition measured after 72 hrs by MTT assay; format: functional
How it was run: (§1)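 Cells grown in RPMI-1640 with 10% FBS at 37 °C, 5% CO2, seeded at 4−7 × 10³ cells/well and left to adhere overnight. Exposed to a range of concentrations for 72 h, then MTT (2.5 mg/mL stock) added for 4 h. Formazan dissolved in DMSO and absorbance read at 570 nm. GI50 taken as the concentration giving 50% growth inhibition, reported as mean ± SD of at least three independent experiments.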

[3] = Aqueous solubility of compound in DMSO at pH 7.4 by HPLC analysis; format: physicochemical; settings: aqueous medium
How it was run: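 Solubility measured at pH 7.4. DMSO stock (10 mg/mL) diluted in methanol to five levels to build an HPLC peak-area standard curve. Compound added to 1 mL buffer to make a saturated solution, and the peak area of that solution analysed by HPLC on a C18 column. Solubility calculated from the standard curve.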

HCT-116 = test: Antiproliferation activity against human HCT116 cells assessed as cell growth inhibition measured after 72 hrs by MTT assay; format: functional; how it was run: as §1
[4] = Lipophilicity, log P of the compound in DMSO and n-octanol at pH 7.4 incubated for 10 hrs under stirred condition by HPLC analysis; format: physicochemical; settings: n-octanol / aqueous phase pH 7.4, pH 7.4
How it was run: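 Partition between n-octanol and water: mixture stirred at room temperature for 10 h, then left at 4 °C overnight. Each phase analysed separately by HPLC on a C18 column. Log P taken from the ratio of peak areas in n-octanol and water.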

HepG2 [5] = test: Antiproliferation activity against human HepG2 cells assessed as cell growth inhibition measured after 72 hrs by MTT assay; format: functional; how it was run: as §1

- IC50 [2]: 4100 nM
- GI50 (A549): 23.2 nM
- solubility [3]: < 5 µg/mL
- GI50 (HCT-116): 39.6 nM
- logD at 10 h [4]: 3.18
- GI50 (HepG2 [5]): 8.6 nM
Compound: CCOc1cccc(Nc2nn(C)c3c2Cc2cc(OCC)c(OCC(N)=O)cc2-3)c1
- Activity (HepG2 [1]): 50%
